From PubChem BioAssay
ARFGAP1 inh: inhibitors of rat ARFGAP1 | Arfgap1-stimulated ARF1 GTP hydrolysis, GDP FP detection | inhibition, % at 16.5 µM | actives 0.26% (n = 360,000);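 active = inhibition above a per-plate limit, mean inhibition of low control wells plus 3 SD, cut at about 25% in these data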
Target sequence (Q62848 1-136 limits assumed): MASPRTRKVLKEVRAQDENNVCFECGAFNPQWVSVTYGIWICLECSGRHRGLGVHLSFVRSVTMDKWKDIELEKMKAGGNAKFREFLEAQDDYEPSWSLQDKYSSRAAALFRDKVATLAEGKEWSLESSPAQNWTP
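system = rat Arfgap1 catalytic domain, aa 1-136 | technique = FP, GDP Alexa 633 tracer displaced from anti-GDP antibody, 620/688 nm | compound = one concentration, 16.5 µM, DMSO 1.26% | medium = HEPES-based buffer, pH 7.5 | timing = compound-enzyme preincubation 20 min, reaction 120 min, detection 60 min, 25 °C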
Rev-erbA mod: modulates human Rev-erb alpha binding to DNA; Rev-erbα–FITC-DNA binding, fluorescence polarization, 90 min; activity, % at 10 µM; actives 0.79% (n = 370,000);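 active = activity above about 14%, limit read from the data; passing the limit was not always enough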
ASAP1 GAP inh: inhibitors of human ASAP1 ArfGAP activity | Q9ULH1 | ASAP1-stimulated ARF1 GTP hydrolysis, GDP FP detection | inhibition, % at 16.5 µM | actives 0.19% (n = 360,000) | AID 624377; in the data active = inhibition above about 25%
HGIII-sPLA2 inh: Blocks human group III sPLA2 activity; Q9NZ20; QFRET BODIPY PC-A2 liposome hydrolysis, fluorescence; inhibition, % at 12.2 µM; actives 0.56% (n = 370,000); AID 743126;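 active = inhibition above mean plus 3 SD of compounds lying within the high and low control bounds, cut at about 19% in these data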
Target sequence (Q9NZ20 whole entry, looked up): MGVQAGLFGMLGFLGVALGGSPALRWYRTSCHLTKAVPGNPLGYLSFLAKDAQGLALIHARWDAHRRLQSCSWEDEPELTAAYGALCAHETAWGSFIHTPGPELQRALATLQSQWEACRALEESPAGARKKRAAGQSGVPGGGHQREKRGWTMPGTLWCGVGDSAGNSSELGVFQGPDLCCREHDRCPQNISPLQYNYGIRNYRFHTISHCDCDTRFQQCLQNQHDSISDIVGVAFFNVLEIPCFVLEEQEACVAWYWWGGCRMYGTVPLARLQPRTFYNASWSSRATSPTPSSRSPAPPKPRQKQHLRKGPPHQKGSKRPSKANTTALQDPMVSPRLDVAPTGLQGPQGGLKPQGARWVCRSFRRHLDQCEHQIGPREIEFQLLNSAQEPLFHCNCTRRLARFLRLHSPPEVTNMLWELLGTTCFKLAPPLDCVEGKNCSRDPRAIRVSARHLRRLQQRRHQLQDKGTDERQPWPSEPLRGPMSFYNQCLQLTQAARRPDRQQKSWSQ
bovine MsrA act: activates bovine MsrA enzyme. purified bovine MsrA, absorbance read-out. AID 602163. actives 0.3% (n = 360,000). activation, % at 10.6 µM; in the data active = activation above about 7.5%
MsrA inhibitor: bovine MsrA inhibition | purified bovine MsrA, absorbance read-out | inhibition, % at 15.5 µM | actives 0.75% (n = 360,000); in the data active = inhibition above about 4.5%
ASAP1 inh confirm: confirmation of human ASAP1 inhibitors; shares compounds with ASAP1 GAP inh; ASAP1-stimulated Arf1 GTPase, GDP fluorescence polarization; inhibition, % at 16.5 µM; actives 37% (n = 620);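 active = mean inhibition over triplicates exceeds the hit threshold derived for the earlier primary screening run, cut at about 25% in these data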
Each line names hits and unclear results; the compound was inactive in the other large screens (follow-up assays come after a bar, where shown). Only some compounds are listed: those with a hit (about 2.7% of all), similar ones and a draw of the others.

C=CCn1c(-c2cccc3ccccc23)n[nH]c1=S	ASAP1 GAP inh 52.5 | ASAP1 inh confirm inactive
CCOC(=O)c1sc(N(Cc2ccccc2)C(=O)COC(=O)c2ccc(O)cc2)nc1C	ASAP1 GAP inh 26.5 | ASAP1 inh confirm inactive
Oc1ccc(Cl)cc1-c1cc(-c2cccc(Br)c2)n[nH]1	ASAP1 GAP inh 27.7 | ASAP1 inh confirm 27.0
CC(C)(C)c1nc(N2CCN(C(=O)c3ccco3)CC2)c2nnn(Cc3ccccc3)c2n1	ASAP1 GAP inh 49.2 | ASAP1 inh confirm inactive
C[C@H](CO)N1C[C@H](C)[C@@H](CN(C)C(=O)Nc2ccc(F)cc2)Oc2ncc(-c3ccc(F)cc3)cc2C1=O	none
CC1CC1C(=O)Nc1nc(-c2ccccc2)cs1 (centres undefined)	none
Cc1c(-c2ccccc2)c(-c2ccc(OCCN(C)C)cc2)n2ccccc12	none
O=C1c2ccccc2-c2cccnc21	none
CCOc1cc2c(C#N)c(N(CC)CC)nc(N)c2c(N)n1	ASAP1 GAP inh 33.1 | ASAP1 inh confirm inactive
Cc1nc(NCCc2ccc(S(N)(=O)=O)cc2)c2c(C)c(C)sc2n1	ASAP1 GAP inh 24.7 | ASAP1 inh confirm inactive
Cc1nc2ccc(S(=O)(=O)Nc3ccc(-c4nc5cccnc5s4)cc3)cc2s1	ASAP1 GAP inh 28.0 | ASAP1 inh confirm inactive
N#Cc1c(-c2ccc(Cl)cc2)ccn2nc(C3CCCCC3)nc12	ASAP1 GAP inh 26.9 | ASAP1 inh confirm inactive
COc1ccc(C(C)=NNC(=O)c2cccc(S(=O)(=O)N3CCCC3)c2)cc1	none
CN1CCN(CCNC(=O)c2ccc(CS(=O)c3ccc(Br)cc3)o2)CC1 (centres undefined)	none
O=C(Nc1cccc(-c2nnc(-c3ccccc3)o2)c1)c1ccco1	none
COc1ccc(C2=Nc3ccccc3NC(=O)C2N(CCc2ccccc2)C(=O)c2cccs2)cc1 (centres undefined)	ASAP1 GAP inh 26.7 | ASAP1 inh confirm inactive
O=C(OC1CC2CC1[C@H]1CCCCN1C2=O)N1CCC(c2ccccc2)CC1 (some centres undefined)	none
COc1ccc(S(=O)(=O)N2CCCC2)c(Cl)c1Cl	ASAP1 GAP inh 25.2 | ASAP1 inh confirm inactive
COc1ccc(C(=O)c2c(C)c3cc(C)ccc3n2CC(O)CN2CCOCC2)cc1 (centres undefined)	ASAP1 GAP inh 25.8 | ASAP1 inh confirm inactive
COc1ccc(NC(=O)c2ccccc2C)c(OC)c1	none
COc1cccc(/C=N/NC(=O)c2cc3cc([N+](=O)[O-])ccc3s2)c1O	ASAP1 GAP inh 41.6 | ASAP1 inh confirm 142.9
CN(Cc1cccc(Cl)c1Cl)C(=O)CCNC(=O)c1ccco1	ASAP1 GAP inh 29.1 | ASAP1 inh confirm inactive
COc1cc2c[n+](C)c3c4ccccc4ccc3c2cc1OC	none
COc1ccc(C(=O)OCC(=O)N2CCN(S(=O)(=O)c3ccc(C)cc3)CC2)cc1[N+](=O)[O-]	none
COc1cccc(/C=C/c2nc(C#N)c(NCC(C)C)o2)c1	ASAP1 GAP inh 29.0 | ASAP1 inh confirm inactive
Cc1ccc(-n2nc3c(c2NC(=O)c2ccco2)CS(=O)C3)cc1 (centres undefined)	ASAP1 GAP inh 24.8 | ASAP1 inh confirm inactive
CCOC(=O)c1ccc(Oc2cn[nH]c2-c2ccc(O)cc2O)cc1	ASAP1 GAP inh 27.4 | ASAP1 inh confirm inactive
S=c1[nH]nc(Nc2ccc(Cl)cc2)s1	none
O=[N+]([O-])c1ccccc1OCCOc1ccccc1[N+](=O)[O-]	ARFGAP1 inh 34.9, ASAP1 GAP inh 81.3 | ASAP1 inh confirm 102.1
Cc1cc(OCC(=O)Nc2ccc3oc(-c4ccncc4)nc3c2)ccc1Cl	ASAP1 GAP inh 27.7 | ASAP1 inh confirm 131.4
CCOc1cc(/C=C2/NC(=S)NC2=O)ccc1OCc1ccc([N+](=O)[O-])cc1	ASAP1 GAP inh 28.5 | ASAP1 inh confirm inactive
COc1ccc2oc(=O)c(C(=O)NCc3cccnc3)cc2c1	none
COC(=O)[C@]12C[C@H](CC(=O)N3CCN(C(=O)c4ccco4)CC3)C(=O)N(Cc3ccco3)C1=C[C@H](C(C)(C)C)O[C@@H]2C	none (no result: ARFGAP1 inh, ASAP1 GAP inh, bovine MsrA act, MsrA inhibitor)
Cc1nc2ccccc2nc1N1CCCC1	ASAP1 GAP inh 30.7 | ASAP1 inh confirm inactive
CCCc1cc(=O)oc2c(C)c(OCC(=O)NC3CC(C)(C)NC(C)(C)C3)ccc12	ASAP1 GAP inh 26.7 | ASAP1 inh confirm inactive
COc1ccc2c(c1OC)C(=O)OC2CC(=O)c1ccc(O)c(O)c1 (centres undefined)	ASAP1 GAP inh 144.3 | ASAP1 inh confirm inactive
O=C(Nc1ccccc1)OCCN1CCCC12CCC(c1ccccc1)CC2 (centres undefined)	none (no result: ARFGAP1 inh, ASAP1 GAP inh, bovine MsrA act, MsrA inhibitor)
CC(C)C[C@@H](CNC(=O)OC(C)(C)C)NC(=O)c1nc[nH]c1C(=O)N[C@@H](CC(C)C)C(=O)CNC[C@H](CC(C)C)NC(=O)c1nc[nH]c1C(=O)N[C@@H](Cc1c[nH]c2ccccc12)C(=O)OC(C)(C)C	ASAP1 GAP inh 32.1 | ASAP1 inh confirm inactive
Cc1ccc(NC(=O)CSc2nnc(-c3ccc(S(=O)(=O)N4CCCC4)cc3)o2)cc1C	ASAP1 GAP inh 30.7 | ASAP1 inh confirm inactive
O=C1NC(=S)S/C1=C\C=C\c1ccc([N+](=O)[O-])o1	ASAP1 GAP inh 28.9 | ASAP1 inh confirm inactive
CC1(C(=O)NCc2ccc(Cl)cc2)CCN1C(=O)Cc1ccc(Cl)cc1Cl (centres undefined)	none
O=C(Nc1ccc2c(c1)OCCO2)C(c1ccncc1)n1c(=O)c(-c2cc3ccccc3[nH]2)nc2ccccc21 (centres undefined)	ASAP1 GAP inh 32.6 (no result: bovine MsrA act) | ASAP1 inh confirm inactive
COC(=O)CCCC1=CC2=CC(=O)C(C)(OC(=O)c3cccs3)C(=O)C2=CN1Cc1ccco1 (centres undefined)	ASAP1 GAP inh 24.9 | ASAP1 inh confirm inactive
COC(=O)c1ccc(C(=O)OC)c(NC(=O)Cc2cccs2)c1	none
O=C(Nc1c(-c2ccc3c(c2)OCO3)[nH][nH]c1=O)c1cccc(C(F)(F)F)c1	none
COCc1cc(C)nc(SCC(=O)Nc2ccccc2N2CCOCC2)c1C#N	none
O=C(COc1ccc(Cl)cc1Cl)Nn1c(=S)[nH]c2ncccc2c1=O	none
CC1(Cc2ccc(Cl)cc2)C(=O)Nc2ccc(S(=O)(=O)NC3CCCCC3)cc21 (centres undefined)	none
O=C(COC(=O)c1ccc([N+](=O)[O-])s1)Nc1ccc(Cl)cn1	none
CC(=O)NC(c1cccc(F)c1)c1nc(-c2cc(F)cc(Cl)c2)cs1 (centres undefined)	none
